According to ChEMBL document CHEMBL1147670, “2,6-disubstituted and 2,6,8-trisubstituted purines as adenosine receptor antagonists” (J Med Chem, 2006):
Active and inactive are the calls of the source. The rule behind the calls is not given here.

Columns and labels:
Adenosine receptor A2a [1] = molecular target: T1, Adenosine receptor A2a (Homo sapiens, UniProt P29274); experiment: Displacement of [3H]ZM 241385 from human adenosine A2a receptor expressed in HEK293 cells at 1 uM; assay type: cell-based
Method in brief: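 Single-point screen at 1 µM for % displacement of specific [³H]ZM 241385 binding at human A2A receptors in HEK 293 cells, n = 2.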

Adenosine receptor A1 [2] = molecular target: T2, Adenosine receptor A1 (Homo sapiens, UniProt P30542); experiment: Displacement of [3H]DPCPX from human adenosine A1 receptor expressed in CHO cells; assay type: cell-based
T2 sequence (P30542 whole entry): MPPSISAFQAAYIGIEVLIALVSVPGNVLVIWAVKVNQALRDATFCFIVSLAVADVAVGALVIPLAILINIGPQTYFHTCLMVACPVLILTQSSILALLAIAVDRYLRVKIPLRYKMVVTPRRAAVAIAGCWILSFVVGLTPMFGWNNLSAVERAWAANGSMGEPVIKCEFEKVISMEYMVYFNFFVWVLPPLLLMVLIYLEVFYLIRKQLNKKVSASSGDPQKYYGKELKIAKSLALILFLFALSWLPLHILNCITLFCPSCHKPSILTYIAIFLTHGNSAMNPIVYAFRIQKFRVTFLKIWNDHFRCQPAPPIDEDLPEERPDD
Method in brief: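 Competition binding against [³H]DPCPX (K_D 1.6 nM) at human A1 receptors expressed in CHO cells. Ki was derived by nonlinear regression, mean ± SEM, n = 3.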

Adenosine receptor A2a [3] = molecular target: T1, Adenosine receptor A2a; experiment: Displacement of [3H]ZM 241385 from human adenosine A2a receptor expressed in HEK293 cells; assay type: cell-based
Method in brief: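 Radioligand competition using [³H]ZM 241385 (K_D 1.0 nM) at human A2A receptors expressed in HEK 293 cells. Ki was obtained by nonlinear regression, ± SEM, n = 3.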

Adenosine receptor A3 = molecular target: T3, Adenosine receptor A3 (Homo sapiens, UniProt P0DMS8); experiment: Displacement of [125I]AB-MECA from human adenosine A3 receptor expressed in HEK293 cells; assay type: cell-based
T3 sequence (P0DMS8 whole entry): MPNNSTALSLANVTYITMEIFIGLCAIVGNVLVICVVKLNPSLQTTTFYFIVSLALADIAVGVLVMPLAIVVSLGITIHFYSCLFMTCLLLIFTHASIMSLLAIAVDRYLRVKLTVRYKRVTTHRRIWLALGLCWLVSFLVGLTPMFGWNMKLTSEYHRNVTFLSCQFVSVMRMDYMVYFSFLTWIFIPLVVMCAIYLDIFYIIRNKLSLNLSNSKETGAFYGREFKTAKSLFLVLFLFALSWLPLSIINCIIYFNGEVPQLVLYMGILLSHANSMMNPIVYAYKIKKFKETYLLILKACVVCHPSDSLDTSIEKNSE

[4] = molecular target: T4, Adenosine receptor A1 (Homo sapiens) (UniProt P30542); experiment: Displacement of [3H]DPCPX from human adenosine A1 receptor expressed in CHO cells at 1 uM; assay type: cell-based
T4 sequence (whole entry): T2 sequence (P30542 whole entry)
Method in brief: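 Inhibition of specific [³H]DPCPX binding to human A1 receptors in CHO cells by test compound at 1 µM, reported as % displacement, n = 2.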

[5] = molecular target: Adenosine receptors; A1 & A2a (Homo sapiens) (UniProt P30542+P29274); experiment: Selectivity for human adenosine A1 receptor over adenosine A2a receptor; assay type: protein assay
Method in brief: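 Ki values from radioligand displacement binding at each receptor. Human A1 expressed in CHO cells with [3H]DPCPX (KD 1.6 nM); human A2A expressed in HEK 293 cells with [3H]ZM 241385 (KD 1.0 nM). Ki from nonlinear regression, mean ± SEM (n = 3); selectivity compares the A1 and A2A Ki values.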

[6] = molecular target: T4, Adenosine receptor A1 (Homo sapiens); experiment: (§1) Activity against human adenosine A1 receptor in CHO cells assessed by the antagonizing effect of 100 nM CPA on forskolin-induced cAMP production; assay type: functional, cell-based
Method in brief: (§2)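 Whole-cell cAMP assay in CHO cells expressing human A1 receptor, 2 × 10⁵ cells/well grown overnight as a monolayer. Cells were pretreated 30 min at 37 °C with adenosine deaminase 0.8 IU/mL, rolipram 50 µM and cilostamide 50 µM in HEPES/DMEM pH 7.4. Compound was then given against 100 nM CPA, followed by forskolin 10 µM for 15 min. cAMP was measured by [³H]cAMP/PKA competition. A full concentration-response curve gave K_B.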

Adenosine receptor A1 [7] = molecular target: T2, Adenosine receptor A1; experiment: as §1; assay type: functional, cell-based; method in brief: as §2
[8] = molecular target: T4, Adenosine receptor A1 (Homo sapiens); experiment: Activity against human adenosine A1 receptor in CHO cells by increase of forskolin-induced cAMP production at 100 nM; assay type: functional, cell-based; conditions: filed as antagonist
Method in brief: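 Human A1-expressing CHO monolayers were preincubated 30 min at 37 °C with adenosine deaminase (0.8 IU/mL), rolipram and cilostamide (50 µM each) in HEPES/DMEM pH 7.4. Test compound at 100 nM was added for 10 min, then forskolin 10 µM for 15 min, and the reaction was stopped with ice-cold 0.1 M HCl. cAMP was measured by [³H]cAMP competition for PKA. Forskolin alone was set at 100% and CPA 1 µM at 0%. At least three experiments in duplicate.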

T1 sequence (P29274 whole entry): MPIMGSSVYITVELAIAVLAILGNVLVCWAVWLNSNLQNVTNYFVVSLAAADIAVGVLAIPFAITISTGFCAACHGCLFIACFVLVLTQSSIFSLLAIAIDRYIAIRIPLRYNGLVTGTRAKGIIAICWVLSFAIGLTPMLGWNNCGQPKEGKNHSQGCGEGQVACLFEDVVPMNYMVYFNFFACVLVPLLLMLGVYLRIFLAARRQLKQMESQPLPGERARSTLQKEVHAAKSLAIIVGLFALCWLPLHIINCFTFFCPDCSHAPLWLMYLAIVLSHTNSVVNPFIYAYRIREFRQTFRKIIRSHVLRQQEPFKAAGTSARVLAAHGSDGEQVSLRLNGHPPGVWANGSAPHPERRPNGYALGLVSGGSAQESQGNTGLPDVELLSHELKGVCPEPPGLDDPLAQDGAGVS
Sequence of Adenosine receptors; A1 & A2a (Homo sapiens) (P29274 whole entry, looked up, one chain of several): as the sequence (P29274 whole entry) above

Row | Activity (Adenosine receptor A2a [1]) | Ki (Adenosine receptor A1 [2]) | Ki (Adenosine receptor A2a [3]) | Ki (Adenosine receptor A3) | Compound | other results
1 | 20.3% | 37 nM | – | – | Clc1ccc(-c2[nH]c(-c3ccccc3)nc3nc(C4CCCCC4)nc2-3)cc1Cl | –
2 | – | 4 nM | 289 nM | 9.4 nM | Cc1ccc(-c2nc(-c3ccccc3)c3[nH]cnc3n2)cc1 | –
3 | 27% | 3.7 nM | – | 138 nM | COc1ccc(-c2[nH]c(-c3ccccc3)nc3nc(C4CCCCC4)nc2-3)cc1 | –
4 | 24% | – | – | – | Clc1ccc(-c2[nH]c(-c3ccccc3)nc3nc(C4CCCCC4)nc2-3)cc1 | –
5 | 11% | – | – | 68 nM | Clc1ccc(-c2nc(-c3ccc(Cl)cc3)c3[nH]cnc3n2)cc1 | Activity [4]: 21%
6 | 9% | – | – | – | Cc1ccc(-c2[nH]c(-c3ccccc3)nc3nc(C4CCCCC4)nc2-3)cc1 | –
7 | – | 36 nM | – | – | Cc1ccc(-c2nc(-c3ccccc3)nc3nc(C4CCCCC4)[nH]c23)cc1 | –
8 | – | 4.4 nM | 167 nM | 17 nM | CCCc1nc2nc(-c3ccccc3)nc(-c3ccccc3)c2[nH]1 | –
9 | – | 21 nM | 66 nM | 49 nM | c1ccc(-c2nc(-c3ccccc3)c3[nH]c(-c4ccccc4)nc3n2)cc1 | –
10 | 0% | – | – | – | Cn1c(C2CCCCC2)nc2c(-c3ccccc3)nc(-c3ccccc3)nc21 | Activity [4]: 24%
11 | – | 0.29 nM | 55 nM | 35 nM | c1ccc(-c2nc(-c3ccccc3)c3nc(C4CCCC4)nc-3[nH]2)cc1 | Ratio Ki [5]: 190; Activity [6]: Active
12 | 37% | – | – | 165 nM | COc1ccc(-c2nc(-c3ccc(OC)cc3)c3[nH]cnc3n2)cc1 | Activity [4]: 40%
13 | – | 27 nM | 315 nM | 94 nM | Clc1ccc(-c2nc(-c3ccccc3)c3[nH]cnc3n2)cc1 | –
14 | 47% | 32 nM | – | 4 nM | COc1ccc(-c2nc(-c3ccccc3)c3[nH]cnc3n2)cc1 | –
15 | – | 4.1 nM | 53 nM | 38 nM | c1ccc(-c2nc(-c3ccccc3)c3[nH]cnc3n2)cc1 | –
16 | – | 25 nM | – | 243 nM | Clc1ccc(-c2nc(-c3ccccc3)nc3nc(C4CCCCC4)[nH]c23)cc1 | –
17 | – | 0.73 nM | 118 nM | 200 nM | c1ccc(-c2nc(-c3ccccc3)c3nc(C4CCCCC4)nc-3[nH]2)cc1 | IC50 (Adenosine receptor A1 [7]): 477 nM
18 | 4% | 235 nM | – | 9.3 nM | Cc1ccc(-c2nc(-c3ccc(C)cc3)c3[nH]cnc3n2)cc1 | –
19 | – | 0.82 nM | 148 nM | 9.5 nM | CC(C)c1nc2[nH]c(-c3ccccc3)nc(-c3ccccc3)c-2n1 | Activity [8]: Antagonist
